PMC6468299 (Nucleic Acids Research, 2019)
Marks after values point to notes of the source that are not given here.

Columns and labels:
DNA polymerase β (Pol-β) = DNA polymerase β (Pol-β) (Homo sapiens, UniProt P06746); assay: DNA polymerase inhibition assay, Pol-β; format: biochemical; details: 1 h, 3H-dTTP incorporation
Method in brief: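 Reactions contained 25 μM each dATP/dCTP/dGTP, 25 nM TTP plus 1 μCi ³H-TTP, 160 nM template/primer, and serially diluted test nucleotide (0–200 μM). Incubation was 1 h at 37°C. DNA was TCA-precipitated, washed and counted; inhibition was taken from reduced incorporation. ddNTPs served as positive control.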

[1] = target: T1, human mitochondrial DNA polymerase γ (Pol-γ exo-mutant) (Homo sapiens, UniProt P54098, D198A/E200A); assay: Pol-γ primer extension; format: biochemical
T1 sequence (P54098 26-1239 D198A/E200A limits assumed): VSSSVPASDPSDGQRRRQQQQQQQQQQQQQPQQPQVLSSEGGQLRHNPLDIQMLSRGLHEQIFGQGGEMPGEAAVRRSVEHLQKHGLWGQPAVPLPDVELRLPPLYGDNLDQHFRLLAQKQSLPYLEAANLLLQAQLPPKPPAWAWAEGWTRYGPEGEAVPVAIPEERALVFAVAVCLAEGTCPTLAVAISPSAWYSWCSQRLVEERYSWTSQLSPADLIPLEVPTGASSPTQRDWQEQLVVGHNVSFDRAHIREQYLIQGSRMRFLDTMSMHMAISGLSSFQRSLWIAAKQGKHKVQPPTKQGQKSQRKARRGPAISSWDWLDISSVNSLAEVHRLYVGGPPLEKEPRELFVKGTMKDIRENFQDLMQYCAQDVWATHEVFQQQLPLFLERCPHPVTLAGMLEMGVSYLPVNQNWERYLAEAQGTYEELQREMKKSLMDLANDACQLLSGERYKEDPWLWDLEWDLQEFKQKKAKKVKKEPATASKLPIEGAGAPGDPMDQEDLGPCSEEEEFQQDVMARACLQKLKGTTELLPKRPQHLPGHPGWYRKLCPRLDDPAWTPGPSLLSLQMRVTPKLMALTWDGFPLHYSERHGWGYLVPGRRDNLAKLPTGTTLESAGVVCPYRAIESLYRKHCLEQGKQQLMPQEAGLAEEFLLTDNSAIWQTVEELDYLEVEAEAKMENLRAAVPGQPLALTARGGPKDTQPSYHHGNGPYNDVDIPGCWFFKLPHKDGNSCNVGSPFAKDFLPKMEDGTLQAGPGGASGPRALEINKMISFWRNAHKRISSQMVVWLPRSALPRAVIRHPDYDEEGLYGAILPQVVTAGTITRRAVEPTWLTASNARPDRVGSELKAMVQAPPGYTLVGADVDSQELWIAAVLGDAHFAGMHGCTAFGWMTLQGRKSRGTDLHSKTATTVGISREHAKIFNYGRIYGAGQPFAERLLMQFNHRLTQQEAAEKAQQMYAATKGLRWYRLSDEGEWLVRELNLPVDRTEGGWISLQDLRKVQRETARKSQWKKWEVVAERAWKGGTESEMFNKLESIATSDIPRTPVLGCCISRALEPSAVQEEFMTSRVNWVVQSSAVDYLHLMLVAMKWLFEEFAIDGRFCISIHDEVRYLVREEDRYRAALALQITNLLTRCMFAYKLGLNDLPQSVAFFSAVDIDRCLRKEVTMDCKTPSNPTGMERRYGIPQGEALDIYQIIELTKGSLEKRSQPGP
Method in brief: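 Exonuclease-deficient human Pol-γ (40 units) was used with 100 nM DNA template and 100 nM Atto-425-labelled 14-mer DNA primer. Substrate was 1 mM dNTP or 2′-F-NTP, or mixtures 100:1 to 1:100 (1:1 both 1 mM). Products were separated by fluorescence IEX-HPLC (ex 436/em 485 nm) at pH 11. Products under 1.0% peak area were called not detected.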

[2] = target: Human mitochondrial RNA polymerase (POLRMT) (Homo sapiens, UniProt O00411); assay: POLRMT primer extension; format: biochemical
Chain of Human mitochondrial RNA polymerase (POLRMT) (O00411 42-1230): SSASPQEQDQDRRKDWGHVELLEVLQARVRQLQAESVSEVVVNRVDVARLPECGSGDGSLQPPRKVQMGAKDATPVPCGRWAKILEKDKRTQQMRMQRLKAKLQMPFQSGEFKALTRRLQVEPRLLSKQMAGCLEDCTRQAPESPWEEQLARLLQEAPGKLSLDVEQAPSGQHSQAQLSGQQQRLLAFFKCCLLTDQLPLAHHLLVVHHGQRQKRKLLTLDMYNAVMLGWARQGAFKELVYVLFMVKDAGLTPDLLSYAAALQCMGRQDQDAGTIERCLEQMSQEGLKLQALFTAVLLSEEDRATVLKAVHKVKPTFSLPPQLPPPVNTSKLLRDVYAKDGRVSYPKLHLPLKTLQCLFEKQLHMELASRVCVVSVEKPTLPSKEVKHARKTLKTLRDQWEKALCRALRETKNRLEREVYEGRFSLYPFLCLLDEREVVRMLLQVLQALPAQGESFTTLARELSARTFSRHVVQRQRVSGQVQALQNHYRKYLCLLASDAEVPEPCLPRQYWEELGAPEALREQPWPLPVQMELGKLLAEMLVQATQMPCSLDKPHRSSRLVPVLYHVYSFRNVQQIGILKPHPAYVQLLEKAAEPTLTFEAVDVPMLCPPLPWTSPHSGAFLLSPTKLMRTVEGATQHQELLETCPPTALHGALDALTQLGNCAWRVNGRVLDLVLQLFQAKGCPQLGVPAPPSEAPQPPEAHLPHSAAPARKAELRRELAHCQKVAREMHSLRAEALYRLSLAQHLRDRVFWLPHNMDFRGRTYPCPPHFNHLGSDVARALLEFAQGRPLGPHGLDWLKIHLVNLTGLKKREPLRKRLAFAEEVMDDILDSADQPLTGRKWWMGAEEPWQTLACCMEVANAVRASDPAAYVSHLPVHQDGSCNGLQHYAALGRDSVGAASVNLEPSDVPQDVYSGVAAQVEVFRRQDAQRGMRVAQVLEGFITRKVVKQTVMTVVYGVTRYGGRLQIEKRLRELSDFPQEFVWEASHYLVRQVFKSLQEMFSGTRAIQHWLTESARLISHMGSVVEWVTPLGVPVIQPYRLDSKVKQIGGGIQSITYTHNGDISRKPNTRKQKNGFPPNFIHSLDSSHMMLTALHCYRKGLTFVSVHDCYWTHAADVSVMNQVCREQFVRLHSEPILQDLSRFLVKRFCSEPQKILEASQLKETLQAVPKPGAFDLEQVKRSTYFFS
Method in brief: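 Reactions contained 200 nM DNA template, 25 nM Atto-425-labelled 12-mer RNA primer and 300 nM human POLRMT. Substrate was 1 mM NTP or 2′-F-NTP, or mixtures from 100:1 to 1:100 (1:1 both 1 mM). Products were resolved by fluorescence anion-exchange HPLC (ex 436/em 485 nm, pH 11 NaBr gradient). Products under 1.0% peak area were called not detected.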

[3] = tested on: human mitochondrial Pol-γ; details: absence of endogenous dNTPs; cited from earlier work
Pol-γ (exo- mutant) = target: T2, Pol-γ (exo- mutant) (Homo sapiens, UniProt P54098, D198A/E200A); assay: Non-obligate chain termination assay; format: biochemical; details: for chain elongation with analog in excess over dTTP: analog 1 μM at 10-fold (FIAU-TP also 100-fold) excess over dTTP; for chain elongation with analog substituted for dTTP: analog 1 μM, no dTTP; for effect on chain elongation in the presence of native dTTP: dTTP 1 μM, analog at 0.01, 0.1 or 1 μM, 37°C, 10 min
T2 sequence (P54098 26-1239 D198A/E200A limits assumed): T1 sequence (P54098 26-1239 D198A/E200A limits assumed)
Method in brief: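 A 23-mer DNA primer was 5′-end labelled with γ-³²P ATP and annealed to a 50-mer template. Extension required reading through nine consecutive template adenosines. Reactions used 10 units exonuclease-deficient human Pol-γ, with test analogue (0.01–1 μM) alone or with dTTP, plus native dATP/dCTP/dGTP, for 10 min at 37°C. Samples were stopped with loading dye, heated 100°C 5 min, run on 12% urea PAGE and phosphorimaged.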

IC50 (DNA polymerase β (Pol-β)) | IC90 (DNA polymerase β (Pol-β)) | % 2′-F product ([1]; F only) | % Native product ([1]; Native only (no 2′-F-NTP)) | % Native product ([1]; Native:F ratio 1:1) | % Native product ([1]; Native:F ratio 1:10) | % 2′-F product ([1]; Native:F ratio 1:100) | % Native product ([1]; Native:F ratio 1:100) | % 2′-F product ([2]; F only) | % Native product ([2]; Native only (no 2′-F-NTP)) | % Native product ([2]; Native:F ratio 1:1) | % Native product ([2]; Native:F ratio 1:10) | % Native product ([2]; Native:F ratio 1:100) | Compound | % 2′-F product ([1]; Native:F ratio 1:1) | % 2′-F product ([1]; Native:F ratio 1:10) | % 2′-F product ([2]; Native:F ratio 1:1) | % 2′-F product ([2]; Native:F ratio 1:10) | % 2′-F product ([2]; Native:F ratio 1:100) | misincorporation frequency relative to the natural dTTP/dNTP [3] | chain elongation with analog in excess over dTTP (Pol-γ (exo- mutant)) | also measured
91.6 µM | > 200 µM | 87.3^a % | 83.3^a % | 83.8^a % | 90.0^b % | 7.6^b % | 80.1^b % | 31.8^a % | 40.8^a % | 32^a % | 45.3^a % | 35.6^a % | O=c1ccn([C@@H]2O[C@H](COP(=O)(O)OP(=O)(O)OP(=O)(O)O)[C@@H](O)[C@H]2F)c(=O)[nH]1 [2′-F-UTP] | ND (not detected (integration peak area <1.0%)) | 2.9^b % | ND (not detected (integration peak area <1.0%)) | ND (not detected (integration peak area <1.0%)) | ND (not detected (integration peak area <1.0%)) | 0.5% | the presence of dTTP reduced the elongation defect | chain elongation with analog substituted for dTTP (Pol-γ (exo- mutant)): weak smear of elongated species with very little full-length product; effect on chain elongation in the presence of native dTTP (Pol-γ (exo- mutant)): essentially no impact on chain elongation
0.37 µM | 5.56 µM | 94.4^a % | 98.3^a % | 91.7^b % |  | 82.7^b % |  | 21.0^a % | 34.6^a % | 25.1^a % | 25.4^a % | 24.10^b % | O=c1[nH]c(=O)n([C@@H]2O[C@H](COP(=O)(O)OP(=O)(O)OP(=O)(O)O)[C@@H](O)[C@@H]2F)cc1I [FIAU-TP, fialuridine triphosphate, reference compound] | 4.5^b % | 44.0^b % | ND (not detected (integration peak area <1.0%)) | ND (not detected (integration peak area <1.0%)) | 1.1^b % | 125% | continued to strongly impair elongation | chain elongation with analog substituted for dTTP (Pol-γ (exo- mutant)): restricted elongation products to 31 nucleotides in length; effect on chain elongation in the presence of native dTTP (Pol-γ (exo- mutant)): caused a reduction in full-length product and an increase in shorter products at the highest concentration

Second part, the molecule before the results:

Compound | IC50 (DNA polymerase β (Pol-β)) | IC90 (DNA polymerase β (Pol-β)) | % 2′-F product ([1]; F only) | % Native product ([1]; Native only (no 2′-F-NTP)) | % Native product ([1]; Native:F ratio 1:1) | % Native product ([1]; Native:F ratio 1:10) | % 2′-F product ([1]; Native:F ratio 1:100) | % Native product ([1]; Native:F ratio 1:100) | % 2′-F product ([2]; F only) | % Native product ([2]; Native only (no 2′-F-NTP)) | % Native product ([2]; Native:F ratio 1:1) | % Native product ([2]; Native:F ratio 1:10) | % Native product ([2]; Native:F ratio 1:100) | % 2′-F product ([1]; Native:F ratio 1:1) | % 2′-F product ([1]; Native:F ratio 1:10) | % 2′-F product ([2]; Native:F ratio 1:1) | % 2′-F product ([2]; Native:F ratio 1:10) | % 2′-F product ([2]; Native:F ratio 1:100) | misincorporation frequency relative to the natural dTTP/dNTP [3] | chain elongation with analog in excess over dTTP (Pol-γ (exo- mutant)) | also measured
Nc1ncnc2c1ncn2[C@@H]1O[C@H](COP(=O)(O)OP(=O)(O)OP(=O)(O)O)[C@@H](O)[C@H]1F [2′-F-ATP] | 175 µM | > 200 µM | 94.2^a % | 95.9^a % | 96.3^a % | 97.1^a % | 17.6^b % | 79.8^b % | 42.6^a % | 69.2^a % | 67.8^a % | 63.5^a % | 51.4^a % | ND (not detected (integration peak area <1.0%)) | ND (not detected (integration peak area <1.0%)) | ND (not detected (integration peak area <1.0%)) | ND (not detected (integration peak area <1.0%)) | ND (not detected (integration peak area <1.0%)) |  |  | 
Nc1ccn([C@@H]2O[C@H](COP(=O)(O)OP(=O)(O)OP(=O)(O)O)[C@@H](O)[C@H]2F)c(=O)n1 [2′-F-CTP] | > 200 µM | > 200 µM | 94.0^a % | 97.3^a % | 96.2^a % | 90.6^b % | 30.9^b % | 64.5^b % | 58.7^a % | 48.8^a % | 39.3^a % | 43.7^a % | 37.0^b % | ND (not detected (integration peak area <1.0%)) | 4.4^b % | ND (not detected (integration peak area <1.0%)) | ND (not detected (integration peak area <1.0%)) | 9.1^b % |  |  | 
Nc1nc2c(ncn2[C@@H]2O[C@H](COP(=O)(O)OP(=O)(O)OP(=O)(O)O)[C@@H](O)[C@H]2F)c(=O)[nH]1 [2′-F-GTP] | > 200 µM | > 200 µM | 73.9^a % | 89.2^a % | 85.0^a % | 88.9^a % | 23.7^b % | 56.0^b % | 78.9^a % | 95.0^a % | 96.4^a % | 83.4^a % | 69.2^b % | ND (not detected (integration peak area <1.0%)) | ND (not detected (integration peak area <1.0%)) | ND (not detected (integration peak area <1.0%)) | ND (not detected (integration peak area <1.0%)) | 8.9^b % | 16% |  | 
